Tests used:
A2780 = test: Antitumor activity of compound for 96-h exposure in A2780 human ovarian cell line; type: functional, cell-based; conditions: A2780, 96 h
Summary of the method: (§1)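 Cells grown as monolayers in DMEM with 10% fetal bovine serum, 2 mM glutamine and 0.5 µg/mL hydrocortisone, in 6% CO2. Seeded at 3000-5000/well and attached overnight. Serial drug dilutions (compound dissolved in 10% DMSO) added to quadruplicate wells, 96 h. Fixed with TCA, stained with SRB, absorbance read at 540 nm. IC50 is the concentration giving 50% of control absorbance. Resistance factor is resistant-subline IC50 divided by parent IC50.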

A2780cisR = test: Antitumor activity of compound for 96-h exposure in A2780cisR (acquired resistance to cisplatin) human ovarian cell line; type: functional, cell-based; summary of the method: as §1
Mus musculus [1] = test: Activity was determined in sc human tumor xenograft (hallow fiber) assays, adult female nude mice; type: functional
SK-OV-3 [2] = test: Antitumor activity of compound for 96-h exposure in SKOV-3 human ovarian cell line; type: functional, cell-based; conditions: SK-OV-3, 96 h; summary of the method: as §1
CH1 [3] = test: Antitumor activity of compound for 96-h exposure in CH1 human ovarian cell line; type: functional, cell-based; conditions: CH1, 96 h; summary of the method: as §1
Mus musculus [4] = test: Activity was determined in ip human tumor xenograft (hallow fiber) assays in adult female nude mice; type: functional
Mus musculus [5] = species: Mus musculus; test: Total score was determined, adult female nude mice; type: functional
SK-OV-3 [6] = test: Growth inhibitory activity of compound for 96-h exposure in SKOV-3 cell line; type: functional, cell-based; conditions: Homo sapiens, SK-OV-3, 96 h; summary of the method: as §1
SK-OV-3 [7] = test: Growth inhibitory activity of compound for 6-h exposure in SKOV-3 cell line; type: functional, cell-based; conditions: Homo sapiens, SK-OV-3, 6 h
Summary of the method: (§2)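 SKOV-3 monolayers treated with serially diluted drug in quadruplicate wells. Drug aspirated after 2, 6 or 24 h and replaced with fresh medium for the rest of a 96-h period. Growth measured by TCA fixation, SRB staining and absorbance at 540 nm. IC50 is the concentration halving mean absorbance relative to untreated controls.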

OVCAR-3 = test: In vivo antitumor activity was determined after a dose of 4.5 mg/kg (ip) using hollow fiber assay against OVCAR-3 human ovarian carcinoma cells (ip-implanted fibers); type: functional
SK-OV-3 [8] = test: Growth inhibitory activity of compound for 24-h exposure in SKOV-3 cell line; type: functional, cell-based; conditions: Homo sapiens, SK-OV-3, 24 h; summary of the method: as §2
CH1 [9] = test: In vivo antitumor activity was determined after a dose of 4 mg/kg (ip) using hollow fiber assay with (ip)implanted CH1 cells; type: functional, Homo sapiens
Summary of the method: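 CH1 cells trypsinized, seeded at 1 × 10^7 cells/mL into 2-cm PVDF fibers, heat-sealed and incubated 3 days. Fibers then implanted ip in nude mice. Next day a single 4 mg/kg ip dose given, or vehicle (10% DMSO/90% arachis oil). Fibers retrieved six days later; viable cells measured by MTT absorbance at 540 nm and expressed as % treated/control.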

[10] = Resistance factor was determined using the ratio of resistance of resistant cell line and its parent cell line
SK-OV-3 [11] = test: Growth inhibitory activity of compound for 2-h exposure in SKOV-3 cell line; type: functional, cell-based; conditions: Homo sapiens, SK-OV-3, 2 h; summary of the method: as §2

Compound | IC50 (A2780) [µM] | IC50 (A2780cisR) [µM] | Subcut score (Mus musculus [1]) | IC50 (SK-OV-3 [2]) [µM] | IC50 (CH1 [3]) [µM] | Ip score (Mus musculus [4]) | Total score (Mus musculus [5]) | IC50 (SK-OV-3 [6]) [µM] | IC50 (SK-OV-3 [7]) [µM] | T/C (OVCAR-3) | IC50 (SK-OV-3 [8]) [µM] | T/C (CH1 [9]) | RF [10] | IC50 (SK-OV-3 [11]) [µM]
COc1ccc(-c2nc3cc(-c4ccc5[nH]c(-c6ccc(OC)cc6)nc5c4)ccc3[nH]2)cc1 | 13.5 | 5.1 | 0 | 16.5 | 3.8 | 8 | 8 | – | – | – | – | – | – | –
CN(C)CCCOc1ccc(-c2nc3cc(-c4ccc5nc(-c6ccc(OCCCN(C)C)cc6)[nH]c5c4)ccc3[nH]2)cc1 | 0.235 | 0.115 | 4 | 0.375 | 0.24 | 12 | 16 | 0.1 | 0.105 | 0.56 | 0.115 | 0.79 | 5.8 | 0.33
Oc1ccc(-c2nc3ccc(-c4ccc5nc(-c6ccc(O)cc6)[nH]c5c4)cc3[nH]2)cc1 | 4.3 | 2.7 | 0 | 16 | 1.05 | 10 | 10 | – | – | – | – | – | – | –
COc1cccc2c1C(=O)c1c(O)c3c(c(O)c1C2=O)C[C@@](O)(C(=O)CO)C[C@@H]3O[C@H]1C[C@H](N)[C@H](O)[C@H](C)O1 [DOXORUBICIN] | – | – | – | – | – | – | – | – | – | – | – | – | 90 | –
CN1CCN(c2ccc3[nH]c(-c4ccc5[nH]c(-c6ccc(O)cc6)nc5c4)nc3c2)CC1 [HOECHST 33258] | 12 | 9.5 | – | > 100 | 26.5 | – | – | – | – | – | – | – | – | –

Source: ChEMBL document CHEMBL1134602, “A new class of symmetric bisbenzimidazole-based DNA minor groove-binding agents showing antitumor activity” (J Med Chem, 2001)
